Laboratory results reported in ChEMBL document CHEMBL1131312 (J Med Chem, 1998).
pIC50: −log10 of the molar value. Converted amounts (≈) assume the structure as drawn. The source made the active and inactive calls.

Key:
[1] = system: Mus musculus; experiment: percent T / C values ([…] / control) against P388 murine leukemia cells at 160 mg/kg dose; assay type: functional
In short: (§1)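 CDF1 mice over 18 g implanted iv with 10^6 P388 leukemia cells on day 0 and randomized. Single ip dose on day 1, chosen from 2.5, 10, 40 or 160 mg/kg. Survival and clinical signs followed daily; weights taken days 1, 4 and 8. T/C% is median survival of treated over control × 100; 125-175% is the minimum activity level.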

[2] = molecular target: T1, DNA topoisomerase II (Homo sapiens, UniProt P11388+Q02880); experiment: Concentration of compound at which inhibitory activity detected against DNA topoisomerase II; assay type: protein assay, Drosophila melanogaster
[3] = Water solubility of the compound; assay type: ADME; conditions: for solubility: water, read-out: S; for S: buffer
[4] = system: Mus musculus; experiment: compound was tested in vivo for inhibition of P388 murine leukemia cells after iv / ip administration.; assay type: functional; in short: as §1
[5] = in vitro inhibitory activity against tubulin polymerization.; set-up: species or system Ovis aries
[6] = system: L1210; experiment: In vitro cytotoxic activity against murine L1210 leukemia cells.; assay type: functional, cell-based, Mus musculus
In short: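 Murine L1210 leukemia cells grown in RPMI 1640 with 10% heat-inactivated horse serum at 37 °C, 5% CO2, used within 40 passages (doubling time 8-10 h). Exponentially growing cells (1.5 × 10^5/well) exposed to a concentration range for 48 h, then counted electronically.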

[7] = system: Mus musculus; experiment: percent T / C values ([…] / control) against P388 murine leukemia cells at 40 mg/kg dose; assay type: functional; in short: as §1
[8] = system: Mus musculus; experiment: compound was tested in vivo for inhibition of P388 murine leukemia cells after iv / ip administration at 40 mg/ kg; NA indicates inactive; assay type: functional, organism-based; set-up: dose 40 mg/ kg
In short: (§2)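 P388 leukemia cells (10^6/mouse) implanted iv in CDF1 mice (>18 g) on day 0. After randomization, single ip dose on day 1 from the series 2.5, 10, 40, 160 mg/kg. Daily clinical checks and death recorded, weights on days 1, 4, 8. Activity scored as median survival treated/control ×100 (T/C, %), with 125–175% as minimum activity (NCI criteria).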

[9] = Water solubility of the compound; insoluble; assay type: ADME; conditions: buffer
[10] = system: Mus musculus; experiment: Compound was tested in vivo for inhibition of P388 murine leukemia cells after iv / ip administration at 40 mg/ kg; NA indicates inactive; assay type: functional, organism-based; set-up: dose 40 mg/ kg; in short: as §2
[11] = molecular target: T1, DNA topoisomerase II; experiment: In vitro inhibitory activity against DNA topoisomerase II; assay type: protein assay, Drosophila melanogaster
[12] = Mus musculus, P388, read-out: ED50

Row | SMILES | EC50 [2] | solubility [3] | pIC50 [5] | pIC50 ([6]; Mus musculus, L1210) | also measured
1 | COc1cc([C@@H]2c3cc4c(cc3[C@@H](OC3CC(N)C5OC(C)OCC5O3)[C@H]3COC(=O)[C@H]23)OCO4)cc(OC)c1O (stereo in doubt; 17) | > 100000 nM | 11 mg/mL (≈ 19.2 mM) | < 5.00 |  | T/C max [1]: 300%; ED50 [4]: 5 mg/kg; pIC50 ([6]; l1210): 6.64
2 | COc1cc([C@@H]2c3cc4c(cc3[C@@H](O[C@@H]3O[C@@H]5CO[C@@H](C)O[C@H]5[C@H](O)[C@H]3O)[C@H]3COC(=O)[C@H]23)OCO4)cc(OC)c1O [ETOPOSIDE] |  |  |  | 6.70 | T/C max [1]: 242%; S [3]: 0.01 mg/mL; ED50 [4, 12]: 5 mg/kg
3 | COc1cc([C@@H]2c3cc4c(cc3CC3COC(=O)[C@@H]32)OCO4)cc(OC)c1O (stereo partly specified) |  |  | 4.89 |  | 
4 | COc1cc([C@@H]2c3cc4c(cc3[C@@H](OC3CC(N(C)C)C5OC(C)OCC5O3)[C@H]3COC(=O)[C@H]23)OCO4)cc(OC)c1O (stereo in doubt; 28) | > 100000 nM |  |  |  | T/C max ([7]; 40 mg/kg): 243%; S [3]: 24 mg/mL; ED50 [4]: 1.7 mg/kg; pIC50 ([6]; l1210): 6.96
5 | COc1cc([C@@H]2c3cc4c(cc3[C@H](O)[C@H]3COC(=O)[C@H]23)OCO4)cc(OC)c1OC [PODOFILOX] |  |  | 5.52 |  | 
6 | COc1cc([C@@H]2c3cc4c(cc3[C@@H](O[C@@H]3CC(N)C5OC(C)OCC5O3)[C@H]3COC(=O)[C@H]23)OCO4)cc(OC)c1O (stereo partly specified) | > 100000 nM | 10 mg/mL (≈ 17.5 mM) | < 4.30 | 5.89 | ED50 [8]: inactive
7 | COc1cc([C@@H]2c3cc4c(cc3[C@@H](OC3CC(N(C)C)C5OC(C)OCC5O3)[C@H]3COC(=O)[C@H]23)OCO4)cc(OC)c1O (stereo in doubt; 29) | > 100000 nM | 26 mg/mL (≈ 43.4 mM) | < 4.30 | 7.05 | T/C max ([7]; 40 mg/kg): 257%; ED50 [4]: 5 mg/kg
8 | COc1cc([C@@H]2c3cc4c(cc3[C@@H](OC3CC(NCC#N)C5OC(C)OCC5O3)[C@H]3COC(=O)[C@H]23)OCO4)cc(OC)c1O (stereo partly specified) | > 1000 nM |  | < 4.00 | 5.70 | T/C max [1]: 186%; S [9]: Insoluble; ED50 [4, 12]: 20 mg/kg
9 | COc1cc([C@@H]2c3cc4c(cc3[C@@H](OC3CC(N)C(O)C(C)O3)[C@H]3COC(=O)[C@H]23)OCO4)cc(OC)c1O (stereo partly specified) | 5600 nM | 13 mg/mL (≈ 24.5 mM) | < 5.00 | 4.92 | ED50 [8]: inactive
10 | COc1cc([C@@H]2c3cc4c(cc3[C@@H](OC3CC(N)C5OC(C)OCC5O3)[C@H]3COC(=O)[C@H]23)OCO4)cc(OC)c1O (stereo in doubt; 27) | > 100000 nM |  | < 4.30 |  | T/C max [7]: 193%; S [3]: 9 mg/mL; ED50 [4]: 1.7 mg/kg; pIC50 ([6]; l1210): 7.15
11 | COc1cc([C@@H]2c3cc4c(cc3[C@@H](OC3CC(N5CCOCC5)C5OC(C)OCC5O3)[C@H]3COC(=O)[C@H]23)OCO4)cc(OC)c1O (stereo partly specified) | > 1000 nM |  |  | < 6.00 | ED50 [10]: inactive; S [9]: Insoluble
12 | COc1cc([C@@H]2c3cc4c(cc3[C@@H](OC3CC(NCCN)C5OC(C)OCC5O3)[C@H]3COC(=O)[C@H]23)OCO4)cc(OC)c1O (stereo partly specified) | > 100000 nM | 40 mg/mL (≈ 65.1 mM) | < 5.00 | 5.77 | ED50 [8]: inactive
13 | COc1cc([C@@H]2c3cc4c(cc3C(OC3OC5COC(C)OC5C(O)C3N(C)C)C3COC(=O)[C@@H]32)OCO4)cc(OC)c1O (stereo partly specified) |  | 15 mg/mL (≈ 24.4 mM) |  |  | EC50 [11]: 56000 nM
14 | COc1cc([C@@H]2c3cc4c(cc3[C@@H](OC3CC(N)C(O)C(CN)O3)[C@H]3COC(=O)[C@H]23)OCO4)cc(OC)c1O (stereo partly specified) | > 100000 nM | 42 mg/mL (≈ 77.1 mM) | 4.96 | 6.68 | ED50 [8]: inactive
